Apaf1 activ – activates human Apaf-1 apoptosome. Apaf-1 apoptosome caspase-3 activation, DEVD-Rh110 fluorescence; stronger effect = lower value. O14727. 330,000 tested, 0.31% active. activity change, negative = activation, % at 20 µM. AID 489031;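 active = activity change at or below -40% at 20 µM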
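Schedule: 30 min preincubation, 50 min reaction, room temperature / System: biochemical Apaf-1 apoptosome reconstitution / Medium: 20 mM HEPES pH 7.5 with CHAPS, BSA / Evaluation: Caspase-3 cleavage activity downstream of Apaf-1 activation / Detection: Caspase-3-released Rh110 fluorescence, 540 nm emission, 480 nm excitation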
Rh110 act interf – interferes with Rh110 fluorescence, flagging false Apaf-1 activators | Rh110 fluorescence interference, quenched caspase reaction, Ex480/Em540 | fluorescence interference (activity change), % at 20 µM, hits read low | 980 tested, under 10 active | shares compounds with Apaf1 activ;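 active = mean activity change at or below -40% when tested at 20 µM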
Apaf-1 act conf2 – Apaf-1 (human) activation, single-dose confirmed | shares compounds with Apaf1 activ | reconstituted apoptosome caspase-3 activity, DEVD-Rh110 fluorescence; stronger effect = lower value | 980 tested, 5% active | activity change, negative = activation, % at 20 µM | AID 504617;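 active = mean activity change at or below -40%, meaning activation of 40% or more, at 20 µM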
Apaf1 act interf – counter-screen for Apaf-1 activators: fluorescence interference, dose response. shares compounds with Apaf1 activ. fluorescence interference counterscreen, Apaf-1 activator assay. EC50, µM. 55 tested, under 10 active; call rule not given here
Hits are given with their value; – = inactive; · = no result given. Not all results are given here.

SMILES	Apaf1 activ	Rh110 act interf	Apaf-1 act conf2	others
COC(=O)C1=C(N)OC2=C(C(=O)CC(C)(C)C2)C1c1cccnc1 (stereo unspecified)	-307.9	–	–
O=C(NCc1ccccn1)c1cccc(NS(=O)(=O)c2cccc(F)c2)c1	-43.1	–	–
O=C1c2ccccc2-c2nnc(-c3ccc(F)cc3)cc21	–	·	·
COC(=O)c1ccc(NC(=O)c2ccc(NC(=O)c3ccco3)cc2)cc1	–	·	·
CC(C)=CCC/C(C)=C/CNC(=O)C[C@H]1C[C@H](C(=O)N2CCOCC2)[C@@]2(C)c3[nH]c4ccc(Cl)cc4c3CCN2C1=O	–	·	·
O=C1C(=Cc2ccco2)C(=O)c2ccccc21	–	·	·
C#CCOCCOCCOCCNc1nc(N2CCN(C(=O)CCCCCCCCCCNC(=O)Cn3cc(CCCCCN)nn3)CC2)nc(N2CCN(C(=O)CCCCCCCCCCNC(=O)Cn3cc(CCCCCN)nn3)CC2)n1	–	·	·
CCCCc1ccc(NC(=O)c2ccc(NS(C)(=O)=O)cc2)cc1	-102	–	–
COc1ccc2nc(C)cc(N/N=C/c3ccccc3)c2c1	–	·	·
COc1ccc(-c2c(C#Cc3ccc(N(C)C)cc3)c3ccccc3n2C)cc1	–	·	·
O=C(NC1(O)C(=O)c2ccccc2C1=O)c1ccccc1	–	·	·
CC1=NN(c2ccc(C)cc2C)C(=O)C1C(c1ccccc1)C1C(=O)N(c2ccc(C)cc2C)N=C1C (stereo unspecified)	–	·	·
O=C(Nc1ccccc1C(=O)Nc1cccnc1)c1ccccc1	-165.6	–	–
c1ccc2c(C[C@@H]3CNCCN3CC3CCCCC3)cccc2c1	–	·	·
C=C(C)C(=O)Nc1cccc(C2=NOC3(C2)C[C@@H](C(N)=O)N(C(=O)c2ccc(Cl)cc2)C3)c1 (stereo partly specified)	-204.2	–	-126.6	Apaf1 act interf=–
CCCCCCSc1ccc(-c2nc3ccc(C)cn3c2NCc2ccccc2)cc1OC	–	·	·
S=C(Nc1ccc2[nH]ccc2c1)NC1CCCCC1	-86	–	–
CCOc1ccc2oc(C(=O)N(C)CC(=O)Nc3ccc(OCC)c(OCC)c3)c(C)c2c1	-55	–	–
Cc1ccc(NC2=C(N3CCOCC3)C(=O)c3ccccc3C2=O)cc1	–	·	·
CC(NC(=O)C1CCN(C(=O)c2cccs2)CC1)c1ccc(S(N)(=O)=O)cc1 (stereo unspecified)	–	·	·
CCOc1ccccc1N1CSC2=C(C#N)C(c3c(OC)ccc4ccccc34)CC(=O)N2C1 (stereo unspecified)	–	·	·
CC12COC3(P(=O)(c4ccccc4)c4ccccc4)CC1CCC23CP(=O)(c1ccccc1)c1ccccc1 (stereo unspecified)	–	·	·
CCN(CCO)c1ccc(NC(=S)Nc2cccc(S(=O)(=O)N(C)C)c2)cc1	–	·	·
CCOc1ccccc1NC(=O)c1cc(-c2ccccn2)nc2ccccc12	–	·	·
CC(=O)[C@@H]1[C@@H]2C(=O)N(Cc3ccccc3)C(=O)[C@@H]2C2c3ccccc3C=CN21 (stereo partly specified)	–	·	·
SMILES	Apaf1 activ	Rh110 act interf	Apaf-1 act conf2	others
C#CCOCCOCCOCCNc1nc(N2CCN(C(=O)[C@H](CCCCN)n3cc([C@@H](N)[C@H](C)CC)nn3)CC2)nc(N2CCN(C(=O)[C@H](CCC(=O)O)n3cc([C@@H](N)CCCCN)nn3)CC2)n1	–	·	·
Cc1ccc(O)c([C@H](CCN(C(C)C)C(C)C)c2ccccc2)c1	–	·	·
CN(CC(=O)Nc1ccccc1N1CCOCC1)CC(=O)Nc1ccc(F)c(F)c1F	-71.5	–	–
O=C(NC1(O)C(=O)c2ccccc2C1=O)c1ccc(C(F)(F)F)cc1	–	·	·
COc1cc(OC)c(C2CC(=O)N3CN(c4ccccc4C)CSC3=C2C#N)cc1OC (stereo unspecified)	–	·	·
Cc1ccc(S(=O)(=O)c2nc(S(C)(=O)=O)sc2N(C)C)cc1	-90	–	–
COc1ccc(OCc2cc(C(=O)NC3CCOC(C)(C)C3)no2)c2ccccc12 (stereo unspecified)	–	·	·
O=C(Cc1cccc(C(F)(F)F)c1)OCC(=O)N1CCN(S(=O)(=O)c2ccc(Cl)cc2)CC1	–	·	·
O=C(NC(=S)Nc1ccc(CN2CCCCC2)cc1)c1cccc(OCc2ccccc2)c1	–	·	·
Cc1cccc(NC(=O)CN(C)S(=O)(=O)c2cccc3cccnc23)c1C	-164.1	–	–
CC(C)NC1=C(Cl)C(=O)c2ccccc2C1=O	–	·	·
CCN(CC)CCN(C(=O)c1ccc(C(=O)c2ccccc2)cc1)c1nc2ccc(OC)cc2s1	–	·	·
COc1ccc(CC2S/C(=N/N=C/c3ccccc3O)NC2=O)cc1 (stereo unspecified)	-524	–	–
COc1ccc(NC(=O)C(c2ccccn2)N(C(C)=O)c2ccc(C)cc2)cc1 (stereo unspecified)	-415.4	–	–
Cc1ccccc1NC(=O)C1CC(Cl)=CCC1C(=O)O (stereo unspecified)	-111	–	–
CC(/C=N/NC(=O)Cc1cc(=O)[nH][nH]1)=C\c1ccccc1	–	·	·
Cc1ccc(C2(c3noc(CN(C)CC4CCCCO4)n3)CCCC2)cc1 (stereo unspecified)	-413	–	–
COc1cc(C2Nc3cccc4cccc(c34)N2)cc(OC)c1OC(C)=O	–	·	·
CC12CC3CC(C)(C1)CC(N)(C3)C2	–	·	·
CCCCC(CC)CN1C(=O)/C(=C/c2ccncc2)SC1=S (stereo unspecified)	–	·	·
O=C(/C=C/c1ccoc1)c1ccccc1O	-134	–	–
CN(C)c1cc(N/N=C\c2ccccc2)nc(N(C)C)n1	–	·	·
COc1cccc2nc3cc(C)c(C)cc3nc12	–	·	·
O=C(Cn1nnc(-c2ccccc2)n1)N/N=C/c1cc([N+](=O)[O-])ccc1O	-57	–	–
CCOc1cccc(CNc2ccc(O)cc2)c1OCc1ccccc1Cl	–	·	·
SMILES	Apaf1 activ	Rh110 act interf	Apaf-1 act conf2	others
COc1ccc(CNc2ccc3cn[nH]c3c2)c(OC)c1OC	–	·	·
CN(C)C=Nc1ccc2nc3c(cc2c1)[nH]c1ccccc13	–	·	·
CCOC(=O)c1c(C)c2c(=O)[nH]cnc2n1-c1ccccc1	–	·	·
C#CCOCCOCCOCCNc1nc(N2CCN(C(=O)[C@H]([C@@H](C)CC)n3cc([C@@H](N)Cc4ccc(O)cc4)nn3)CC2)nc(N2CCN(C(=O)[C@H](CCCCN)n3cc([C@@H](N)CO)nn3)CC2)n1	–	·	·
O=C(NNC(=S)Nc1ccc(Cl)cc1)c1ccccc1	-66	–	–
O=C(Nc1ccccc1)N1CCC(C(=O)N2CCN(S(=O)(=O)c3cccc(F)c3)CC2)CC1	-51	–	–
Cc1cc(O)c(C(C)C)cc1N=Cc1cc([N+](=O)[O-])ccc1O	–	·	·
COc1cc([N+](=O)[O-])ccc1NC(=O)COC(=O)c1ccc(NC(N)=O)cc1	-43.9	–	-42.7	Apaf1 act interf=–
Oc1ccc(N=Cc2ccc(O)c(O)c2)cc1	–	·	·
O=C(C1CCCN(S(=O)(=O)c2cnc[nH]2)C1)N1CCN(Cc2ccccc2)CC1 (stereo unspecified)	–	·	·
Oc1cccc(/C=N/Nc2cc(N3CCCC3)nc(N3CCCC3)n2)c1	–	·	·
COc1ccc(C(c2c(C)[nH]n(-c3ccccc3)c2=O)c2c(C)[nH]n(-c3ccccc3)c2=O)cc1OC	–	·	·
O=C1Cc2ccccc2C(=O)N1OCc1ccc(Cl)cc1	–	·	·
COC(=O)C1=C(C)N(Cc2ccccc2)C(=NCC(C)C)N[C@H]1c1cccc(F)c1	–	·	·
N#Cc1c(N(CCO)CCO)nc(N)c2c(N)nc3c(c12)CC(=O)N3CC1CCCO1 (stereo unspecified)	–	·	·
Cc1cccc(CC(=O)NCCn2c(C)cc3ccccc32)c1	–	·	·
CCCCCc1cc(=O)oc2c(C(CCN3CCCC(C)C3)c3ccc(OC)cc3)c(OC)cc(OC)c12 (stereo unspecified)	–	·	·
COc1ccc(C2=NN(c3ccccc3)C(=O)/C2=C\c2ccc(O)c(OC)c2)cc1	–	·	·
